Laboratory results: ChEMBL document CHEMBL1759862, “Tricyclic compounds containing nonenolizable cyano enones. A novel class of highly potent anti-inflammatory and cytoprotective agents” (J Med Chem, 2011)
The source made the active and inactive calls. No cut-off for these calls is given here.

What was measured:
[1] = Antiinflammatory activity in CD-1 mouse Macrophage assessed as inhibition of IFN-gamma induced NO production after 48 hrs by Griess reaction; assay type: functional, cell-based
[2] = system: RAW264.7; experiment: Antiinflammatory activity in mouse RAW264.7 cells assessed as inhibition of IFN-gamma induced NO production after 24 hrs by Griess reaction; assay type: functional, cell-based
Method in brief: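 RAW 264.7 cells exposed to serial concentrations of compound together with IFN-γ (10 ng/mL) for 24 h; NO in supernatants quantified by Griess reaction. IC50 tested over 0.1 pM to 10 μM in 10-fold steps; values averaged from two separate experiments.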

[3] = Cytotoxicity against CD-1 mouse macrophages at 10 uM; assay type: cell-based; conditions: macrophage
[4] = target: NAD(P)H dehydrogenase [quinone] 1 (Mus musculus) (UniProt Q64669); experiment: Induction of NQO1 activity in mouse Hepa-1c1c7 cells after 48 hrs; assay type: cell-based
[5] = system: RAW264.7; experiment: Induction of HO-1 expression in mouse RAW264.7 cells at 30 nM after 6 hrs by Western blotting; assay type: functional, cell-based
Method in brief: (§1)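 RAW cells treated with compound for 6 h (30–300 nM range); HO-1 detected in total cell lysates by Western blot.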

[6] = system: RAW264.7; experiment: Induction of HO-1 expression in mouse RAW264.7 cells at 300 nM after 6 hrs by Western blotting; assay type: functional, cell-based; method in brief: as §1
[7] = system: RAW264.7; experiment: Induction of HO-1 expression in mouse RAW264.7 cells at 100 nM after 6 hrs by Western blotting; assay type: functional, cell-based
Method in brief: (§2)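 RAW 264.7 macrophages were exposed to compound at 10–100 nM for 6 h. HO-1 protein was detected by Western blot of total cell lysates.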

[8] = system: RAW264.7; experiment: Induction of HO-1 expression in mouse RAW264.7 cells at 10 nM after 6 hrs by Western blotting; assay type: functional, cell-based; method in brief: as §2
[9] = Mus musculus, CD-1, Macrophage, 48 h

Sequence of NAD(P)H dehydrogenase [quinone] 1 (Mus musculus) (Q64669 whole entry): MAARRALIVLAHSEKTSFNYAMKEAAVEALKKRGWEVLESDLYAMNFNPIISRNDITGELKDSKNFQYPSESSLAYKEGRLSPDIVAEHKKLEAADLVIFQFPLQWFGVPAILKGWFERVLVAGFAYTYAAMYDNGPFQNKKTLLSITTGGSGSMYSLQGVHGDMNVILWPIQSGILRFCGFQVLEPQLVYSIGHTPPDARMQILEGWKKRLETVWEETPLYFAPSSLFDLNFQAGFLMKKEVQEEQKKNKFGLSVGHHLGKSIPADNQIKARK

Row | SMILES | IC50 ([2]; Mus musculus, RAW264.7, 24 h) | Activity [3] | further results
1 | CC1(C)C(=O)C(C#N)=C[C@]2(C)C3=CC(=O)C(C#N)=C[C@]3(C)CC[C@@H]12 [listing 1 of 2 here] |  |  | IC50 ([1]; macrophage): 14 nM
2 | CC1(C)C(=O)C(C#N)=C[C@]2(C)C3=CC(=O)CC[C@]3(C(N)=O)CC[C@@H]12 (racemic) | > 10000 nM |  | 
3 | COC(=O)C1=C[C@]2(C)C3=CC(=O)C(C#N)=C[C@]3(C)CC[C@H]2C(C)(C)C1=O (racemic) |  | Non-toxic | IC50 [1, 9]: > 60 nM
4 | CC#C[C@]12C=C(C#N)C(=O)C=C1[C@@]1(C)C=C(C#N)C(=O)C(C)(C)[C@@H]1CC2 (racemic) | 5 nM |  | CD [4]: 7.5 nM
5 | Cc1csc(C#C[C@]23C=C(C#N)C(=O)C=C2[C@@]2(C)C=C(C#N)C(=O)C(C)(C)[C@@H]2CC3)n1 (racemic) | 20 nM |  | Activity [5]: Active; Activity [6]: Active
6 | CC1(C)C(=O)C(C#N)=C[C@]2(C)C3=CC(=O)C(C#N)=C[C@]3(C#C[Si](C)(C)C(C)(C)C)CCC12 (mixture of isomers) | 80 nM |  | CD [4]: 150 nM
7 | CC(=O)OC[C@]12CCC(=O)C=C1[C@@]1(C)C=C(C#N)C(=O)C(C)(C)[C@@H]1CC2 (racemic) | 85 nM |  | 
8 | CC1(C)C(=O)C(C#N)=C[C@]2(C)C3=CC(=O)CC[C@]3(C#N)CC[C@@H]12 (racemic) | 64 nM |  | 
9 | COC(=O)C1=C[C@]2(C)CC[C@H]3C(C)(C)C(=O)C(C#N)=C[C@]3(C)C2=CC1=O (racemic) |  | Non-toxic | 
10 | CC(=O)O[C@@H]1CCC=C2[C@@]3(C)C=C(C#N)C(=O)C(C)(C)[C@@H]3CC[C@]21C (racemic) |  | Non-toxic | 
11 | CCC#C[C@]12C=C(C#N)C(=O)C=C1[C@@]1(C)C=C(C#N)C(=O)C(C)(C)[C@@H]1CC2 (racemic) | 20 nM |  | 
12 | CC1(C)C(=O)C(C#N)=C[C@]2(C)C3=CC(=O)CCCC3(F)CC[C@@H]12 (mixture of isomers) | 360 nM |  | 
13 | CC1(C)C(=O)C(C#N)=C[C@]2(C)C3=CC(=O)C(C#N)=C[C@]3(C#Cc3ccccc3)CC[C@@H]12 (racemic) | 50 nM |  | Activity [5]: Active; Activity [6]: Active
14 | CC1(C)C(=O)C(C#N)=C[C@]2(C)C3=CC(=O)CC[C@]3(C)CC[C@@H]12 (racemic) | 57 nM | Non-toxic | IC50 [1, 9]: 19 nM
15 | CC1(C)C(=O)C(C#N)=C[C@]2(C)C3=CC(=O)C(C#N)=C[C@]3(C#CC#N)CC[C@@H]12 (racemic) | 4 nM |  | Activity [5]: Active
16 | CC1(C)C(=O)C(C(=O)O)=C[C@]2(C)C3=CC(=O)C(C#N)=C[C@]3(C)CC[C@@H]12 (racemic) |  | Non-toxic | IC50 [1, 9]: > 600 nM
17 | C#C[C@]12CCC(=O)C=C1[C@@]1(C)C=C(C#N)C(=O)C(C)(C)[C@@H]1CC2 (racemic) | 83 nM |  | 
18 | CC1(C)C(=O)C(C#N)=C[C@]2(C)C3=CC(=O)CC[C@]3(C=O)CC[C@@H]12 (racemic) | 83 nM |  | 
19 | CC1(C)C(=O)C(C#N)=C[C@]2(C)C3=CC(=O)C(C#N)=C[C@]3(C)CC[C@@H]12 (racemic) | 23 nM | Non-toxic | IC50 ([1]; macrophage): 2.1 nM

Row | SMILES | IC50 ([2]; Mus musculus, RAW264.7, 24 h) | Activity [3] | further results
20 | CC1(C)C(=O)C(C#N)=C[C@]2(C)C3=CC(=O)C(C#N)=C[C@]3(C#Cc3nccs3)CCC12 (mixture of isomers) | 10 nM |  | CD [4]: 35 nM; Activity [5]: Active; Activity [6]: Active
21 | CC1(C)C(=O)C(C#N)=C[C@]2(C)C3=CC(=O)C(C#N)=C[C@]3(C#Cc3nccn3COCC[Si](C)(C)C)CC[C@@H]12 (racemic) | 35 nM |  | Activity [5]: Active
22 | CC1(C)C(=O)C(C#N)=C[C@]2(C)C3=CC(=O)C(C(N)=O)=C[C@]3(C)CC[C@@H]12 (racemic) |  | Non-toxic | 
23 | CC1(C)C(=O)C(C#N)=C[C@]2(C)C3=CC(=O)C[C@@H](O)[C@]3(C)CC[C@@H]12 (racemic) |  | Non-toxic | 
24 | CC1(C)C(=O)C(C#N)=C[C@]2(C)C3=CC(=O)CC[C@]3(C(=O)O)CC[C@@H]12 (racemic) | 83 nM |  | 
25 | CC1(C)C(=O)C(C#N)=C[C@]2(C)C3=CC(=O)C(C#N)=C[C@]3(C#N)CC[C@@H]12 (racemic) | 115 nM |  | 
26 | CC(=O)O[C@@H]1CC(=O)C=C2[C@@]3(C)C=C(C#N)C(=O)C(C)(C)[C@@H]3CC[C@]21C (racemic) |  | Non-toxic | 
27 | CC1(C)C(=O)C(C#N)=C[C@]2(C)C3=CC(=O)C=C[C@]3(C)CC[C@@H]12 |  |  | CD [4]: 170 nM
28 | C[C@@H]1C[C@H]2[C@@H]3CCC4=CC(=O)C=C[C@]4(C)[C@@]3(F)[C@@H](O)C[C@]2(C)[C@@]1(O)C(=O)CO [DEXAMETHASONE] | 20 nM |  | 
29 | C#C[C@]12C=C(C#N)C(=O)C=C1[C@@]1(C)C=C(C#N)C(=O)C(C)(C)[C@@H]1CC2 [listing 1 of 2 here] |  |  | Activity [7]: Active; CD [4]: 2.7 nM; Activity [8]: Active
30 | CC1(C)C(=O)C(C#N)=C[C@]2(C)C3=CC(=O)C(C#N)=C[C@]3(C#C[Si](C)(C)C)CC[C@@H]12 |  |  | Activity [7]: Active; CD [4]: 3 nM; Activity [8]: Active
31 | C=C[C@]12C=C(C#N)C(=O)C=C1[C@@]1(C)C=C(C#N)C(=O)C(C)(C)[C@@H]1CC2 (racemic) | 10 nM |  | CD [4]: 30 nM; Activity [5]: Active
32 | CC1(C)C(=O)C(C#N)=C[C@]2(C)C3=CC(=O)C(C#N)=C[C@]3(C)CC[C@@H]12 [listing 2 of 2 here] |  |  | CD [4]: 150 nM
33 | CC[C@]12CCC(=O)C=C1[C@@]1(C)C=C(C#N)C(=O)C(C)(C)[C@@H]1CC2 (racemic) | 80 nM |  | 
34 | COC(=O)[C@]12CCC(=O)C=C1[C@@]1(C)C=C(C#N)C(=O)C(C)(C)[C@@H]1CC2 (racemic) | 290 nM |  | 
35 | COC(=O)[C@]12CCC(C)(C)C[C@H]1[C@H]1C(=O)C=C3[C@@]4(C)C=C(C#N)C(=O)C(C)(C)[C@@H]4CC[C@@]3(C)[C@]1(C)CC2 [BARDOXOLONE METHYL] |  | Non-toxic | IC50 [1, 9]: 0.2 nM
36 | C[C@]12CCC(=O)C=C1CC[C@@H]1[C@@H]2[C@@H](O)C[C@@]2(C)[C@H]1CC[C@]2(O)C(=O)CO [HYDROCORTISONE] | 61 nM | Non-toxic | IC50 [1, 9]: 10 nM
37 | CC1(C)C(=O)C(C#N)=C[C@]2(C)C3=CCC[C@@H](O)[C@]3(C)CC[C@@H]12 (racemic) |  | Non-toxic | 
38 | COC(=O)C#C[C@]12C=C(C#N)C(=O)C=C1[C@@]1(C)C=C(C#N)C(=O)C(C)(C)[C@@H]1CC2 (racemic) | 20 nM |  | CD [4]: 85 nM; Activity [5]: Active; Activity [6]: Active

Row | SMILES | IC50 ([2]; Mus musculus, RAW264.7, 24 h) | Activity [3] | further results
39 | CC1(C)C(=O)C(C#N)=C[C@]2(C)C3=CC(=O)CC[C@]3(C(=O)OCOCC[Si](C)(C)C)CC[C@@H]12 (racemic) | 150 nM |  | 
40 | CC1(C)C(=O)C(C#N)=C[C@]2(C)C3=CC(=O)C(C(=O)O)=C[C@]3(C)CC[C@@H]12 (racemic) |  | Non-toxic | 
41 | COC[C@]12CCC(=O)C=C1[C@@]1(C)C=C(C#N)C(=O)C(C)(C)[C@@H]1CC2 (racemic) | 40 nM |  | 
42 | CC[C@]12C=C(C#N)C(=O)C=C1[C@@]1(C)C=C(C#N)C(=O)C(C)(C)[C@@H]1CC2 (racemic) | 10 nM |  | CD [4]: 18 nM; Activity [5]: Active
43 | CC1(C)C(=O)C(C#N)=C[C@]2(C)C3=CC(=O)CC[C@]3(CN)CC[C@@H]12 (racemic) | 240 nM |  | 
44 | C#CC#C[C@]12C=C(C#N)C(=O)C=C1[C@@]1(C)C=C(C#N)C(=O)C(C)(C)[C@@H]1CC2 (racemic) | 3 nM |  | Activity [5]: Active; Activity [6]: Active
45 | CC1(C)C(=O)C(C#N)=C[C@]2(C)C3=CC(=O)C(C#N)=C[C@]3(C#CC(=O)O)CC[C@@H]12 (racemic) | 100 nM |  | CD [4]: 150 nM
46 | CC(C)(C)OC(=O)NC[C@]12CCC(=O)C=C1[C@@]1(C)C=C(C#N)C(=O)C(C)(C)[C@@H]1CC2 (racemic) | 64 nM |  | 
47 | CC1(C)C(=O)C(C#N)=C[C@]2(C)C3=CC(=O)CC[C@]3(CO[Si](C)(C)C(C)(C)C)CC[C@@H]12 (racemic) | 480 nM |  | 
48 | CC1(C)C(=O)C(C#N)=C[C@]2(C)C3=CC(=O)C=C[C@]3(C)CC[C@@H]12 (racemic) [listing 1 of 2 here] | 87 nM | Non-toxic | 
49 | CC1(C)C(=O)C(C#N)=C[C@]2(C)C3=CC(=O)C(C#N)=C[C@]3(C#Cc3ncc[nH]3)CC[C@@H]12 (racemic) | 400 nM |  | 
50 | CC1(C)C(=O)C(C#N)=C[C@]2(C)C3=CC(=O)C=C[C@]3(C)CC[C@@H]12 (racemic) [listing 2 of 2 here] |  |  | CD [4]: 160 nM
51 | CC1(C)C(=O)C(C#N)=C[C@@]2(C)C3=CC(=O)CC[C@@]3(C)CC[C@H]12 |  | Non-toxic | IC50 [1, 9]: 26 nM
52 | CC1(C)C(=O)C(C#N)=C[C@]2(C)C3=CC(=O)C(C#N)=C[C@]3(C#C[Si](C)(C)C)CC[C@@H]12 (racemic) | 3 nM |  | 
53 | C#C[C@]12C=C(C#N)C(=O)C=C1[C@@]1(C)C=C(C#N)C(=O)C(C)(C)[C@@H]1CC2 [listing 2 of 2 here] |  |  | IC50 ([2]; raw264.7): 3 nM
54 | CC1(C)C(=O)C(C#N)=C[C@@]2(C)C3=CC(=O)C(C#N)=C[C@@]3(C)CC[C@H]12 |  | Non-toxic | CD [4]: 19 nM; IC50 [1, 9]: 1.3 nM
55 | CC1(C)C(=O)C(C#N)=C[C@]2(C)C3=CC(=O)CC[C@]3(CO)CC[C@@H]12 (racemic) | 350 nM |  | 
56 | CC1(C)C(=O)C(C#N)=C[C@@]2(C)C3=CC(=O)C=C[C@@]3(C)CC[C@H]12 |  | Non-toxic | CD [4]: 140 nM; IC50 [1, 9]: 58 nM
